Experimental data reported in ChEMBL document CHEMBL4190394, “Discovery of Novel Pazopanib-Based HDAC and VEGFR Dual Inhibitors Targeting Cancer Epigenetics and Angiogenesis Simultaneously” (J Med Chem, 2018).

Legend:
[1] = molecular target: Fibroblast growth factor receptor 1 (Homo sapiens, UniProt P11362); assay: Inhibition of FGFR1 (unknown origin) after 40 mins by kinase-Glo assay
Mus musculus [2] = assay: Hepatotoxicity in nu BALB/c mouse xenografted with human HT-29 cells at 50 mg/kg , po administered for 25 consecutive days by macroscopic analysis; assay type: toxicity, organism-based; settings: in vivo
Procedure, shortened: (§1)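 HT-29 xenografted male BALB/c-nu mice dosed orally for 25 days, with PBS (5% DMSO) controls. After treatment mice were sacrificed and dissected, and internal organ injury was examined macroscopically.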

KG-1 = assay: Antiproliferative activity against human KG1 cells after 72 hrs by MTT assay; assay type: functional, cell-based; settings: KG-1, 72 h
Histone deacetylase 1 = Histone deacetylase 1 (Homo sapiens, UniProt Q13547); assay: Inhibition of HDAC1 (unknown origin) using fluorogenic substrate preincubated for 5 mins followed by substrate addition measured after 30 mins by fluorescence-based assay
Sequence of Histone deacetylase 1 (Q13547 whole entry): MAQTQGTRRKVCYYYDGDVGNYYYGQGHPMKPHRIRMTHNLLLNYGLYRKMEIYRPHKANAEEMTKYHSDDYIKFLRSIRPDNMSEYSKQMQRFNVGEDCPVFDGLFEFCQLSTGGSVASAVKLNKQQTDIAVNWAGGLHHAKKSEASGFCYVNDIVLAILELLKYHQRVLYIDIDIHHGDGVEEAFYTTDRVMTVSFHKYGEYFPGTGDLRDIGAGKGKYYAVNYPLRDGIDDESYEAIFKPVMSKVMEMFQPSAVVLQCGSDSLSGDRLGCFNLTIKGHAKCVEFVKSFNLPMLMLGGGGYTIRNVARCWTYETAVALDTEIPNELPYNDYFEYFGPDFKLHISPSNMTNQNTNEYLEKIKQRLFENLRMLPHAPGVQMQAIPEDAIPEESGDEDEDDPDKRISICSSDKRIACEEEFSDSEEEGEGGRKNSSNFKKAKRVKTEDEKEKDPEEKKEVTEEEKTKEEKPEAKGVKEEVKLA

MDA-MB-231 = assay: Antiproliferative activity against human MDA-MB-231 cells after 72 hrs by MTT assay; assay type: functional, cell-based; settings: MDA-MB-231, 72 h
HUVEC = assay: Cytotoxicity activity against HUVEC after 72 hrs by MTT assay; assay type: cell-based; settings: Homo sapiens
Procedure, shortened: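 HUVECs kept in RPMI1640 with 10% FBS at 37 °C, 5% CO2. Cells seeded the day before, grown 12 h, then exposed to a range of compound concentrations for 72 h. Then 0.5% MTT added for 4 h, formazan dissolved in DMSO, and absorbance read at 570 nm.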

Mus musculus [3] = assay: Toxicity in nu BALB/c mouse spleen xenografted with human HT-29 cells at 50 mg/kg , po administered for 25 consecutive days by macroscopic analysis; assay type: organism-based; settings: in vivo; procedure, shortened: as §1
[4] = Cmax in Sprague-Dawley rat at 10 mg/kg, po by LC-MS/MS analysis; assay type: ADME, organism-based; set-up: dose 10 mg/kg, route oral; settings: in vivo
Procedure, shortened: (§2)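 Sprague–Dawley rats (N = 6) dosed with the hydrochloride salt, 2 mg/kg IV or 10 mg/kg PO. Jugular vein blood drawn at set time points and kept on ice. Plasma separated by centrifugation, stored at -80 °C, and quantified by LC-MS/MS.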

K562 = assay: Antiproliferative activity against human K562 cells after 72 hrs by MTT assay; assay type: functional, cell-based; settings: K562, 72 h
[5] = molecular target: Macrophage colony-stimulating factor 1 receptor (Homo sapiens, UniProt P07333); assay: Inhibition of C-fms (unknown origin) after 40 mins by kinase-Glo assay
Sequence of Macrophage colony-stimulating factor 1 receptor (P07333 whole entry): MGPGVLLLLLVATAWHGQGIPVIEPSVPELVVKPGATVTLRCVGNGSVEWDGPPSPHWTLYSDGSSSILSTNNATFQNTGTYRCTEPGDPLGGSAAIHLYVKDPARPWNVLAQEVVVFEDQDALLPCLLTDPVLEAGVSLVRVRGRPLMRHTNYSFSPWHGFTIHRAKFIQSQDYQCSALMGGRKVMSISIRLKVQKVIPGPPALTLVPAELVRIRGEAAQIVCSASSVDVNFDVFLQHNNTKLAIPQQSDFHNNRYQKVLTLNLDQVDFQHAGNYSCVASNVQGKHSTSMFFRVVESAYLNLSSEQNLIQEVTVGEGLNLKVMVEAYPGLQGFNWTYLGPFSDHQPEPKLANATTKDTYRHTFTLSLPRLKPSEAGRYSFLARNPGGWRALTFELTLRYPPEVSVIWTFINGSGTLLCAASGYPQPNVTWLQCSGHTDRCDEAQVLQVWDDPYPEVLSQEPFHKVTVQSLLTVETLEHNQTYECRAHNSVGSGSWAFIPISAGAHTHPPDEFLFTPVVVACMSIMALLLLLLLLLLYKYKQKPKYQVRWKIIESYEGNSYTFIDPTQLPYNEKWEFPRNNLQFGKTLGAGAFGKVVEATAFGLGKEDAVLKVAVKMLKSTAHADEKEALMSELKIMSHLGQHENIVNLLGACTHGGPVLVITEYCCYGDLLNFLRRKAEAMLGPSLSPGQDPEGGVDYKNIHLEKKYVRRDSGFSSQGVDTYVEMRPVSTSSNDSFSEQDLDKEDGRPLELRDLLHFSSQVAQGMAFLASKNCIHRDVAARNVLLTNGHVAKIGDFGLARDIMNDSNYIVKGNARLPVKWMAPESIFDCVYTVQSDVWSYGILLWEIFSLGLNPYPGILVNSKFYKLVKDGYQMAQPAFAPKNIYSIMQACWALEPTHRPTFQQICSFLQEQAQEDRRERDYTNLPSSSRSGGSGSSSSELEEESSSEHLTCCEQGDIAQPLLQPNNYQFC

[6] = Apparent volume of distribution in Sprague-Dawley rat at 2 mg/kg, iv by LC-MS/MS analysis; assay type: ADME, organism-based; settings: in vivo, read-out: Vz; procedure, shortened: as §2
[7] = Half life in Sprague-Dawley rat at 10 mg/kg, po by LC-MS/MS analysis; assay type: ADME, organism-based; settings: in vivo; procedure, shortened: as §2
HeLa = assay: Antiproliferative activity against human HeLa cells after 72 hrs by MTT assay; assay type: functional, cell-based

Sequence of Fibroblast growth factor receptor 1 (P11362 whole entry): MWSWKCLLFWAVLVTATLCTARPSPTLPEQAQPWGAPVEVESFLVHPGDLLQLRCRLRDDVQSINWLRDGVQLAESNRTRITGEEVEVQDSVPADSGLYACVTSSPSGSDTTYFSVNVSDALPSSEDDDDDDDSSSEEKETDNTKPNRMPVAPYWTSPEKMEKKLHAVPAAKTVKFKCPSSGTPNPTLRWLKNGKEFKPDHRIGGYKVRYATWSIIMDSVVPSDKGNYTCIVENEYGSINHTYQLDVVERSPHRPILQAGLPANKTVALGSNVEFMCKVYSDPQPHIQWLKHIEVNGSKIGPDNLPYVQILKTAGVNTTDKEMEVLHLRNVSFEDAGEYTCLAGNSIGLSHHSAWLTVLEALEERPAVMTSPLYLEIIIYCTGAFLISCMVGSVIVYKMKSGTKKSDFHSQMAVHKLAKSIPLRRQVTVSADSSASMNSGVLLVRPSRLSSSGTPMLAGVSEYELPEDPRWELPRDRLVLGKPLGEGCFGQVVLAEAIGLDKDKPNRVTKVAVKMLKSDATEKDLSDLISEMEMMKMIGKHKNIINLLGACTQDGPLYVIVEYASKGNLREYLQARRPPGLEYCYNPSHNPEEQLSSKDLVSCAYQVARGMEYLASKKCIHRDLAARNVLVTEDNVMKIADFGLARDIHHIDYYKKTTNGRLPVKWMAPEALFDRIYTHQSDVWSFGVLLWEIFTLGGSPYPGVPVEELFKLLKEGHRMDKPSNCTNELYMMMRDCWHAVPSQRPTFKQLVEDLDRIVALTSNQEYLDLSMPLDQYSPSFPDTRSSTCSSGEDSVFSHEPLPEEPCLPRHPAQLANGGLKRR

IC50 [1]: 192 nM | IC50 (Histone deacetylase 1): 590 nM | IC50 (MDA-MB-231): 3.74 µM | Cmax [4]: 3240 ng/mL | IC50 (K562): 1820 nM | IC50 [5]: 351 nM | Vd [6]: 2.06 L/kg | half-life [7]: 126 min | IC50 (HeLa): 1710 nM
Compound: Cc1c2ccc(N(C)c3ccnc(Nc4ccc(C(=O)Nc5ccccc5N)cc4)n3)cc2nn1C
Activity (Mus musculus [2]): Non-Toxic | IC50 (KG-1): 670 nM | IC50 (HUVEC): 16 µM | Activity (Mus musculus [3]): Non-Toxic
